The source made the active and inactive calls. The rule behind the calls is not given here.

For assay [1], the system named is HeLa. Put plainly: Induction of mitochondrial membrane depolarization in human HeLa cells at 15 uM after 28 hrs by JC-1 staining-based flow cytometric analysis (reference value: 4%). The class given is functional. An outline of the steps:
(§1)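 HeLa cells (2.0 x 10^5) seeded, compound added after 24 h, then incubated 28 h. Cells loaded with JC-1 working solution for 30 min at 37°C, washed twice and read in assay buffer by flow cytometry. Loss of red aggregate fluorescence scored as depolarized (JC-1 monomer) cells.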

A short description of assay [2]: Cytotoxicity against human OVCAR5 cells assessed as cell growth inhibition after 72 hrs by MTS assay. The note with it: OVCAR-5, 72 h. The class given is functional. An outline of the steps:
(§2)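 Cells grown in RPMI1640 with 10% FBS and 2 mM glutamine at 37°C, 5% CO2; plated at 15 000 cells/mL, treated with compounds 72 h after plating, and survival read by MTS after a further 72 h; dose-response curves plotted.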
In general terms: Tetrazolium assays rely on reduction of a dye to a coloured formazan, in cell work by metabolically active cells.

In assay [3] the test system is HeLa. Put plainly: Induction of apoptosis in human HeLa cells assessed as viable cells at 50 uM after 28 hrs by annexin V/FITC/propidium iodide staining-based flow cytometry (reference value: 95.3%). The assay is classed as functional. Particulars: read-out: Activity. On the technique in general: Flow cytometry measures light scatter and fluorescence of single cells or particles in a stream.

A further assay concerns MCF7. Put plainly: Cytotoxicity against human MCF7 cells assessed as cell growth inhibition after 72 hrs by trypan blue assay. The class given is functional. The note with it: MCF7, 72 h. An outline of the steps: (§3)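 HeLa (F-12 HAM) and MCF-7 (DMEM) kept in medium with 10% heat-inactivated FCS plus antibiotics; 4-5×10^4 cells/well seeded, compounds added after 24 h at various concentrations, then 72 h more. Viable cells counted by trypan blue; GI50 is the concentration giving 50% fewer cells than control. Mean ± SD from at least three independent experiments.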

For assay [4], the system named is HeLa. Put plainly: Cytotoxicity against human HeLa cells assessed as cell growth inhibition after 72 hrs by trypan blue assay. The assay is classed as functional. The essentials:
as §3

In assay [5] the test system is HeLa. Put plainly: Induction of apoptosis in human HeLa cells assessed as early apoptotic cells at 50 uM after 28 hrs by annexin V/FITC/propidium iodide staining-based flow cytometry (reference value: 2.6%). The class given is functional.
Assay [6] relates to HeLa. Put plainly: Induction of apoptosis in human HeLa cells assessed as dead cells at 50 uM after 28 hrs by annexin V/FITC/propidium iodide staining-based flow cytometry (reference value: 1%). The assay is classed as functional. The essentials: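 HeLa cells (2.0 x 10^5 per plate) seeded, grown 24 h in F-12 [HAM] with 10% heat-inactivated fetal calf serum, then exposed to test agent in complete medium for 28 h at 37 °C, 5% CO2. Cells were resuspended at 10^6 cells/mL in binding buffer and stained with annexin V-FITC plus propidium iodide for 15 min in the dark at room temperature. Read by flow cytometry.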

Assay [7] deals with HeLa. Put plainly: Induction of mitochondrial membrane depolarization in human HeLa cells after 28 hrs by JC-1 staining-based flow cytometric analysis. The assay is classed as functional, cell-based. The essentials: as §1
Assay [8] deals with T1, DNA topoisomerase 1 (Homo sapiens) (UniProt P11387).
T1 sequence (whole entry): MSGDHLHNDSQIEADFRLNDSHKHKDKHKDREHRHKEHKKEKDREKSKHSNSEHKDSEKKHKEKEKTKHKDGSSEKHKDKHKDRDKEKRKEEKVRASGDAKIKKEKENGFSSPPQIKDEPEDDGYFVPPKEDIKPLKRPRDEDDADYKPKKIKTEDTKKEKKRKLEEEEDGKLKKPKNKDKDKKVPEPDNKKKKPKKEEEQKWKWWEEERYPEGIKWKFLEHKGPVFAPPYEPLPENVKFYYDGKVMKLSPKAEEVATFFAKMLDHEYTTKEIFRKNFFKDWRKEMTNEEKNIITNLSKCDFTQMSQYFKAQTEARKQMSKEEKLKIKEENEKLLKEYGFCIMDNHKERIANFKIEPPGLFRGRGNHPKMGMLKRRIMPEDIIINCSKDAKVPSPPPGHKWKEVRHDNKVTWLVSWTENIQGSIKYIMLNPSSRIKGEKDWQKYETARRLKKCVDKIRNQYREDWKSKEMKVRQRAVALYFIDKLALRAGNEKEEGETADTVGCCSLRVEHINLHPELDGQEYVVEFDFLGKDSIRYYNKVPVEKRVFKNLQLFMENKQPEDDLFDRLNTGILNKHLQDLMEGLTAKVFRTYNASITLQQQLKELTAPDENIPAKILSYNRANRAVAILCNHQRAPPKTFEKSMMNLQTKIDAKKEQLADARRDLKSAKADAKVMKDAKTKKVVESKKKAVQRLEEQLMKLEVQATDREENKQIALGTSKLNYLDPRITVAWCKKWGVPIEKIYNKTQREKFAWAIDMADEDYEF
Put plainly: Inhibition of human recombinant topoisomerase 1-mediated relaxation of supercoiled pBR322 plasmid DNA at 100 uM after 60 mins by electrophoretic analysis. The essentials: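 Relaxation assay: 0.25 µg supercoiled pBR322 incubated with 2U human recombinant topoisomerase I and compound for 60 min at 37°C. Stopped with SDS stop buffer plus 50 µg/mL proteinase K for 30 min at 37°C, run on 1% agarose at room temperature, then stained with 1 µg/mL ethidium bromide in TAE.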

Assay [9] concerns HeLa. Put plainly: Induction of mitochondrial membrane depolarization in human HeLa cells at 25 uM after 28 hrs by JC-1 staining-based flow cytometric analysis (reference value: 4%). The assay is classed as functional. The essentials: as §1
Assay [10] relates to HeLa. Put plainly: Induction of mitochondrial membrane depolarization in human HeLa cells at 10 uM after 28 hrs by JC-1 staining-based flow cytometric analysis (reference value: 4%). The class given is functional. An outline of the steps:
as §1

Assay [11] concerns HeLa. Put plainly: Induction of apoptosis in human HeLa cells assessed as late apoptotic cells at 50 uM after 28 hrs by annexin V/FITC/propidium iodide staining-based flow cytometry (reference value: 1.2%). The assay is classed as functional.
The target of assay [12] is DNA topoisomerase 2-alpha (Homo sapiens) (UniProt P11388). Put plainly: Inhibition of human recombinant topoisomerase 2 alpha-mediated relaxation of supercoiled pBR322 plasmid DNA at 10 to 50 uM after 60 mins by electrophoretic analysis. An outline of the steps: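 Relaxation assay: 0.25 µg supercoiled pBR322 incubated with 1U human recombinant topoisomerase IIα and compound for 60 min at 37°C; m-AMSA reference at 10 µM. Stopped with SDS stop buffer plus 50 µg/mL proteinase K for 30 min at 37°C, run on 1% agarose, then stained with 1 µg/mL ethidium bromide in TAE.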
DNA topoisomerase 2-alpha (Homo sapiens), sequence (P11388 whole entry): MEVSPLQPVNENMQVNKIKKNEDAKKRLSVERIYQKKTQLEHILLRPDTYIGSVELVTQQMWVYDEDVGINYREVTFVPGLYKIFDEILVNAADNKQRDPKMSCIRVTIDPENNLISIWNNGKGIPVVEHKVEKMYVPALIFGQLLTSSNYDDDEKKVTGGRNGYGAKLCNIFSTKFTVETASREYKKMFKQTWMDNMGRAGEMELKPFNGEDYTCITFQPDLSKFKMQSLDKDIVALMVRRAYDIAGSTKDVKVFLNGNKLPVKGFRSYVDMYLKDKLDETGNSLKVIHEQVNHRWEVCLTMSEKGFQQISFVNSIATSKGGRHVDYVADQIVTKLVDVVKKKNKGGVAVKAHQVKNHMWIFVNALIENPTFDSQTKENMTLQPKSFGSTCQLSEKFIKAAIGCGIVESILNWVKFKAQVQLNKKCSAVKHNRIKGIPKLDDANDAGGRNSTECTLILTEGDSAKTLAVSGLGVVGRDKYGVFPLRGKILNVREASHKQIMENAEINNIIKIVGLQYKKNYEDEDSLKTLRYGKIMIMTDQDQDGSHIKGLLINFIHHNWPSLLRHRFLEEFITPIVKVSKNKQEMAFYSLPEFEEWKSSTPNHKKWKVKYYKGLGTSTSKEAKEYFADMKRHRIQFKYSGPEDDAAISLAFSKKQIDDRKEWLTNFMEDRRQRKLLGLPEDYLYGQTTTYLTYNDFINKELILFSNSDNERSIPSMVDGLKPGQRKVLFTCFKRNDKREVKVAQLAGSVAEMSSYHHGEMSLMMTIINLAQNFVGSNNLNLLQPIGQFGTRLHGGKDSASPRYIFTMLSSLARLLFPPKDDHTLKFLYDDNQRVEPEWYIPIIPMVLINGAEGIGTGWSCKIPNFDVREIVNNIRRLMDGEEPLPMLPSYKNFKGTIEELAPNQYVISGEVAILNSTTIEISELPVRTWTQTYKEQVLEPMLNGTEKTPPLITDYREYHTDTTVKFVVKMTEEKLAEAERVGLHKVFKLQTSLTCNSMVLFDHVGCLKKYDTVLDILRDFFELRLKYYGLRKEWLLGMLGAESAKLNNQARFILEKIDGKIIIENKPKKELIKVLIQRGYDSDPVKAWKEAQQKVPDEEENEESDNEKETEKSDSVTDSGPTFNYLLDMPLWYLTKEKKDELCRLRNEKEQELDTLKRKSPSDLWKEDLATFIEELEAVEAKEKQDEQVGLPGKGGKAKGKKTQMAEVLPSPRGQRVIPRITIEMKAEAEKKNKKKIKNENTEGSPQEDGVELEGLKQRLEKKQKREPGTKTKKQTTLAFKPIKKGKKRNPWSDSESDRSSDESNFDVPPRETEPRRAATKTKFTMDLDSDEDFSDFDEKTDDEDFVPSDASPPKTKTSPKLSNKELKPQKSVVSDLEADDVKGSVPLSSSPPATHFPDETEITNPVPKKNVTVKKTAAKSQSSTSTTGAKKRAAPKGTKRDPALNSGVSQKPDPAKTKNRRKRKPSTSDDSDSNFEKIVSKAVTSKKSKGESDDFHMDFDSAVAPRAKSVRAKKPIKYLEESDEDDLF

For assay [13] the target is unchanged. Put plainly: Poisoning activity at human recombinant topoisomerase 2 alpha using supercoiled pBR322 plasmid DNA as substrate assessed as stabilization of covalent DNA-enzyme complex at 50 uM after 60 mins by electrophoretic analysis. An outline of the steps:
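Cleavage assay: 0.25 µg supercoiled pBR322 with 10 U human recombinant topoisomerase IIα and compound, 60 min at 37°C. Stopped with SDS buffer and 50 µg/mL proteinase K for 30 min at 37°C, then resolved on 1% agarose containing 0.5 µg/mL ethidium bromide in TBE, with UV imaging.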

The test system of a further assay is A2780. Put plainly: Cytotoxicity against human A2780 cells assessed as cell growth inhibition after 72 hrs by MTS assay. The assay is classed as functional. Particulars: A2780, 72 h. The essentials:
as §2

A word on the GI50: it is the concentration giving 50% growth inhibition. In the case of `CC/C(=C(/c1ccc(NC(=O)C(C)C)cc1)c1ccc(OC)cc1)c1ccc(Cl)cc1Cl`, the Activity in the assay with HeLa [1] was 75.7%; in the assay on HeLa [5], 44.4%; in the assay on HeLa [6] it was 2.1%; in the assay on HeLa [7], “Dose-dependent effect”; in the assay on HeLa [9], 80.3%; with HeLa [10], 51.8%. Further, the Activity with HeLa [11] was 21.8%. Further, the 50% growth inhibitory concentration (GI50) in [2] was over 50 µM; in the assay with MCF7, 6.6 µM; in the assay with HeLa [4], 2.2 µM; in the assay with A2780, 3.8 µM. Besides, the viability at 50 µM in the assay with HeLa [3] was 31.7%. For the same molecule, in [8], the inhibition entry was “inactive”. The inhibition entry in assay [12] is “Active”. The outcome in assay [13] was Active.

The values above are taken from ChEMBL document CHEMBL3822447, “4-(1,2-diarylbut-1-en-1-yl)isobutyranilide derivatives as inhibitors of topoisomerase II” (2016).
